Fewer inactive variants are shown than the library holds.
B1: tRNA (parent)
chain: GUUCCGUUGGCGUAAUGGUAACGCGUCUCCCUCCUAAGGAGAAGACUGCGGGUUCGAGUCCCGUACGGAACG

Variants of: B1
Assay: yeast fitness relative to wild type (ratio to wild type); higher = fitter; tRNA-Arg(CCU), competitive growth, 37 C, YPD
Summary of the method: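 Gene amplicons from the start population and from each of six end populations were read by 100-nucleotide paired-end sequencing. Those end populations came from pooled Saccharomyces cerevisiae strains carrying tRNA-Arg(CCU) gene variants at the native locus, competed in YPD at 37°C for 24 hours. Fitness relative to wild type was worked out from changes in genotype frequencies. Genotypes needed ≥ 100 starting reads, and estimates < 0.5 were set to 0.5.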

Point of comparison: C11U A21U G50C U64C, yeast fitness 0.597. Against it:
- C11G U28A C62A — lower, ≤ 0.5
- C11G G41A — lower, 0.586
- C11G U19C C34G C60A G67C — lower, ≤ 0.5
- C11U A15G C27G C60U C62G C66G — lower, ≤ 0.5
- C11G U13G G56A A69C — lower, ≤ 0.5
- C11U A21U G41A A57C — lower, ≤ 0.5
- C11G G12A C22A A36C C61G A69C — lower, ≤ 0.5
- C11G G12A C31G A69U — lower, ≤ 0.5
- C11U A15G C46A — higher, 0.915
- C11U A15C C27G A70G — lower, ≤ 0.5
- C11G U32C C60G — lower, ≤ 0.5
- C11U A21G C24A — lower, 0.529
- C11U A20U C60U — lower, ≤ 0.5
- C11U A15C G44A A65U — lower, ≤ 0.5
- C11G G18A C24U — lower, 0.542
- C11G U26A C27A C29G C46A G50A U59G — higher, 0.73
- C11G G23C A36U G44C — higher, 0.748
- C11U A36G C60G A70C — lower, ≤ 0.5
- C11G U16G C55A — lower, ≤ 0.5
- C11G U13C A14G G17A G48C C62U C66G A70G — lower, ≤ 0.5
- C11G G17A C22U C27U C33G — lower, ≤ 0.5
- C11G U28A C66U A70U — lower, ≤ 0.5
- C11G U28A — lower, ≤ 0.5
- C11G U28G A37G — lower, ≤ 0.5
- C11G G12A A45C C46G G52A — lower, ≤ 0.5
- C11G G12C A21G U35A G51A — higher, 0.732
- C11U A20U C24U C29A C49U A70G — lower, ≤ 0.5
- C11U A21C G67A — the same, 0.597
- C11U A36C C61U — lower, ≤ 0.5
- C11U A15C C29U A37G A69U — lower, ≤ 0.5
- C11U A14G C29U G39A — lower, ≤ 0.5
- C11G G63A — higher, 0.605
- C11G G63C — lower, 0.543
- C11U A21C U35A A42U C46G — lower, ≤ 0.5
- C11G U16A A65G — lower, 0.567
- C11G G17C G63A — lower, ≤ 0.5
- C11U A15C C29U A37G — lower, 0.535
- C11U A15G C27G C46U — lower, 0.548
- C11U A21C C27U A42G A69C A70G — lower, ≤ 0.5
- C11U A14C C29G C30G A36U A40U — lower, 0.591
- C11U A15C A65C A70U — lower, ≤ 0.5
- C11U A20U C24U C29A U32C A70G — lower, ≤ 0.5
- C11G G12A U19C — lower, ≤ 0.5
- C11G U54A — lower, ≤ 0.5
- C11G G23C A37G C49U C61U — lower, ≤ 0.5
- C11U A14G C27A G48A U53A C61G — lower, ≤ 0.5
- C11U A14C C22U A43C — lower, ≤ 0.5
- C11U A20U C30A G38A G51A U54A — lower, ≤ 0.5
- C11U A15G A21G C34U G44A C61A A70C — lower, ≤ 0.5
- C11G U16A C29U A69C — lower, 0.538
- C11U A14G U35C A70U — lower, ≤ 0.5
- C11U A20G C24G — lower, 0.506
- C11U A21C A36C A70U — lower, ≤ 0.5
- C11U A14C G68A — higher, 0.624
- C11G U35C C46U C61U — lower, ≤ 0.5
- C11U A21C A37U A42G A69C A70G — lower, ≤ 0.5
- C11U A20U G44A C46A G52A C66U — lower, ≤ 0.5
- C11U A21G C55U — lower, 0.593
- C11U A14C A15G U26A C34A C46G — higher, 0.637
- C11U A36G G41A C49U G63A — lower, ≤ 0.5
- C11G G12C C60A C61A — lower, ≤ 0.5
- C11G U13G G63A — lower, ≤ 0.5
- C11U A21C — higher, 0.714
- C11G G12C A20C C24G G39C C60A — lower, ≤ 0.5
- C11U A15G — higher, 1.01
- C11U A36U A37C A42U G63C — lower, ≤ 0.5
- C11U A21U A42G C60A — lower, ≤ 0.5
- C11U A14U C27U A36U A43G C46U A65U — lower, ≤ 0.5
- C11U A14G C24G C27U A36G G41A A42C — lower, ≤ 0.5
- C11G G63C G67C — lower, ≤ 0.5
- C11G G67C — lower, 0.581
- C11U A15G C46A A57G — higher, 0.629
- C11G G58C — lower, 0.589
- C11U A14C C29U C30G A40G C49A — lower, ≤ 0.5
- C11G U32A G68A — higher, 0.746
- C11G U16G G38C — lower, 0.577
- C11G U53A C55U G56C — lower, ≤ 0.5
- C11G G12A C22U G39A U64A — lower, ≤ 0.5
- C11G U53C — lower, 0.584
- C11U A20U C29G U47G G63A A70U — lower, ≤ 0.5
- C11U A21U A45U — higher, 1.15
- C11U A14U G18A G41A A42C G50C A70G — lower, 0.552
